This is an account of results in ChEMBL document CHEMBL5252546, “Salutaxel, a Conjugate of Docetaxel and a Muramyl Dipeptide (MDP) Analogue, Acts as Multifunctional Prodrug That Inhibits Tumor Growth and Metastasis” (J Med Chem, 2018).

The source made the active and inactive calls. The rule behind the calls is not given here.

The subject of data set [1] is 4T1. The experiment in a line: Antitumor activity against mouse 4T1 cells xenografted with BALB/c mouse assessed as decrease in tumor volume at 5.7 mg/kg,iv administrated once per week for 4 weeks. In kind it is functional, organism-based. A digest of the protocol:
(§1)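 4T1 cells injected into mammary fat pads of BALB/c mice. Dosing iv once per week for 4 weeks, saline vehicle; single-agent arms were given alone or with the peptide component (5b or 6). Endpoints were body weight, tumour volume, tumour weight, lung metastatic nodule count and lung metastasis score. Mean ± SEM, n = 10; ANOVA and Student's t test.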

In data set [2] the test system is 4T1. The experiment in a line: Antitumor activity against mouse 4T1 cells xenografted with BALB/c mouse assessed as reduction lung metastatic nodules at 5.7 mg/kg,iv in presence of compound 6 administrated once per week for 4 weeks. The data set is classed as functional, organism-based. A digest of the protocol: as §1
For data set [3], the system named is 4T1. Description: Antitumor activity against mouse 4T1 cells xenografted with BALB/c mouse assessed as inhibition of tumor growth at 5.7 mg/kg,iv administrated once per week for 4 weeks. In kind it is functional. The note with it: 4T1, 672 h. A digest of the protocol:
as §1

The subject of data set [4] is 4T1. Description: Antitumor activity against mouse 4T1 cells xenografted with BALB/c mouse assessed as inhibition of tumor growth at 5.7 mg/kg,iv in presence of compound 5b administrated once per week for 4 weeks. The data set is classed as functional. Conditions: 4T1, 672 h. Put shortly: as §1
Data set [5] concerns 4T1. Description: Antitumor activity against mouse 4T1 cells implanted in BALB/c mouse assessed as decrease in spleen MDSC cells at 5.7 mg/kg,iv measured after 28 days (reference value: 38%). In kind it is functional. Also on record: scale not given: the % may be the effect or the level left. The note with it: time 28 day. Put shortly:
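Splenocytes taken from 4T1 fat-pad tumor-bearing BALB/c mice after 28 days of tumor growth with weekly iv dosing. Cells stained with anti-CD11b PE and anti-Gr-1 FITC, and the Gr-1+CD11b+ percentage scored by flow cytometry. Eight mice per treated group, five naive. Mean ± SEM.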

The nature of data set [6]: Toxicity in BALB/c mouse xenografted with human NCI-H1975 cells assessed as body weight loss at 5.7 mg/kg,iv administrated once per week for 3 weeks. In kind it is organism-based. The note with it: in vivo, 504 h. Put shortly:
(§2)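 Nude BALB/c nu/nu mice received subcutaneous human tumour cells into the right flank. Dosing started at mean tumour volume of 100–120 mm3, iv once weekly for 3 weeks; the taxane arm was an equimolar control. Body weight and overt side effects were monitored. Mean ± SEM, n = 8.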

Data set [7] is described as follows: Toxicity in BALB/c mouse xenografted with human A549/Taxol cells assessed as side effects at 5.7 mg/kg,iv administrated once per week for 3 weeks. In kind it is organism-based, A549/TR. The note with it: in vivo, 504 h. Put shortly: as §2
In general terms: In xenograft studies the graft and the host belong to different species.

Data set [8] can be described thus: Clearance in Beagle dog at 4 mg/kg,iv measured upto 24 hrs. The data set is classed as ADME, organism-based, Canis lupus familiaris. Conditions: in vivo. A digest of the protocol:
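Beagle dogs were given a single iv infusion at 1, 2 or 4 mg/kg. Plasma parent drug and released docetaxel were followed over time. Cmax, Tmax, AUC, MRT, t1/2, CL and Vss were reported by sex and for all dogs combined.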

The nature of data set [9]: Volume of distribution at steady state in male rat at 2 mg/kg,iv measured upto 24 hrs. In kind it is ADME, organism-based. The note with it: in vivo, read-out: Vdss.
The subject of data set [10] is 4T1. The experiment in a line: Antitumor activity against mouse 4T1 cells implanted in BALB/c mouse assessed as decrease in S100A9 mRNA expression in lung at 20 mg/kg,iv administrated qd for 2 days by qRT-PCR analysis. In kind it is functional, organism-based. The note with it: time 2.0 day. A digest of the protocol:
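Day 19 after 4T1 implantation, mice randomised into five groups; iv vehicle or 20 mg/kg plus ip C12-iE-DAP (50 μg/mouse) and MDP (100 μg/mouse) once daily for 2 days; killed after 48 h; lung mRNA for MMP8, MMP9, PROK2, S100A8, S100A9 and IL-1β by qPCR; mean ± SEM.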
(In general: In qPCR the cycle at which signal appears reflects the starting amount.)

Data set [11] in a line: Drug concentration in rat brain assessed as docetaxel concentration at 4 mg/kg,iv measured after 24 hrs. The note with it: in vivo. The data set is classed as ADME, organism-based. A digest of the protocol: (§3)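 Rats received 4 mg/kg iv. Parent drug and released docetaxel were assayed in tissues and plasma from the first sampling at 0.25 h to 24 h. The lower limit of quantitation was 200 ng/g.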

Data set [12] can be described thus: Stability in dog hepatocyte assessed as compound remaining at 3 uM incubated upto 120 mins. The data set is classed as ADME, cell-based, Canis lupus familiaris. The note with it: hepatocytes, 2 h.
A short description of data set [13]: Drug metabolism in rat hepatocytes assessed as docetaxel metabolite formation at 20 uM incubated for 180 mins. In kind it is ADME, cell-based, Hepatocyte. Conditions: 3 h.
Data set [14] in a line: Volume of distribution at steady state in female rat at 2 mg/kg,iv measured upto 24 hrs. In kind it is ADME, organism-based. The note with it: in vivo, read-out: Vdss.
A short description of data set [15]: Tmax in male rat at 4 mg/kg,iv measured upto 24 hrs. Conditions: in vivo. The data set is classed as ADME, organism-based.
A short description of data set [16]: Tmax in Beagle dog at 1 mg/kg,iv measured upto 24 hrs. The data set is classed as ADME, organism-based, Canis lupus familiaris. Conditions: in vivo.
The nature of data set [17]: Tmax in mouse plasma implanted with mouse 4T1 cells at 10 mg/kg,iv measured upto 72 hrs. In kind it is ADME, organism-based.
A short description of data set [18]: Half life in Beagle dog at 4 mg/kg,iv measured upto 24 hrs. The data set is classed as ADME, organism-based, Canis lupus familiaris. The note with it: in vivo.
Data set [19] in a line: Half life in female Beagle dog at 4 mg/kg,iv measured upto 24 hrs. In kind it is ADME, organism-based, Canis lupus familiaris. The note with it: in vivo.
Data set [20] can be described thus: Prodrug conversion in mouse plasma implanted with mouse 4T1 cells assessed as MRT of docetaxel at 4 mg/kg,iv measured upto 72 hrs. The data set is classed as ADME, organism-based. Conditions: in vivo.
Data set [21] can be described thus: Drug metabolism in rat hepatocytes assessed as MDA-205 metabolite formation at 20 uM incubated for 180 mins. The data set is classed as ADME, cell-based, Hepatocyte. Conditions: 3 h.
Data set [22] can be described thus: Toxicity in BALB/c mouse xenografted with human HCT-116 cells assessed as body weight loss at 10 mg/kg,iv administrated once per week for 3 weeks. Conditions: in vivo, 504 h. The data set is classed as organism-based.
Data set [23] is described as follows: Clearance in male rat at 2 mg/kg,iv measured upto 24 hrs. Conditions: in vivo. In kind it is ADME, organism-based. A digest of the protocol:
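Rats were given a single iv injection at 2, 4 or 8 mg/kg. Plasma parent drug and released docetaxel were followed over time. Cmax, Tmax, AUC, MRT, t1/2, CL and Vss were reported for males, females and all animals combined.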

For data set [24], the system named is 4T1. Description: Antitumor activity against mouse 4T1 cells xenografted with BALB/c mouse assessed as inhibition of tumor growth at 5 to 20 mg/kg,iv administrated once per week for 4 weeks. The data set is classed as functional, organism-based. Conditions: dose 5-20 mg/kg. A digest of the protocol: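 4T1 cells injected into the mammary fat pad of BALB/c mice; iv saline vehicle or 5, 10 or 20 mg/kg once weekly for 4 weeks; body weight, tumour volume, tumour weight, lung metastatic nodule count and metastasis score recorded; n = 10, mean ± SEM, ANOVA and Student's t test.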

A short description of data set [25]: Drug distribution in rat spleen at 4 mg/kg,iv measured by 0.25 hrs. The data set is classed as ADME, organism-based. The note with it: in vivo. A digest of the protocol:
as §3

Data set [26] deals with 4T1. The experiment in a line: Antitumor activity against mouse 4T1 cells implanted in BALB/c mouse assessed as decrease in tumor MMP2 expression level at 5 to 20 mg/kg,iv administrated once per week for 4 weeks by western blot assay. In kind it is functional, organism-based. Conditions: dose 5-20 mg/kg. A digest of the protocol: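 4T1 fat-pad model in BALB/c mice, iv once weekly for 4 weeks; MMP9, MMP2 and NOD1 in spleen, lung and tumour by western blot, β-actin loading control; bands averaged over five mice per group, representative of two independent experiments.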
A general note: Immunoblotting shows a protein as a band on a membrane.

The nature of data set [27]: Volume of distribution at steady state in female Beagle dog at 4 mg/kg,iv measured upto 24 hrs. The note with it: in vivo, read-out: Vdss. In kind it is ADME, organism-based, Canis lupus familiaris.
The nature of data set [28]: Prodrug conversion in mouse plasma implanted with mouse 4T1 cells assessed as AUC (0-t) of docetaxel at 4 mg/kg,iv measured upto 72 hrs. The data set is classed as ADME, organism-based. On the set-up: time < 72 hrs, dose 4 mg/kg, route iv. The note with it: in vivo.
Data set [29] can be described thus: AUC (0-infinity) in female Beagle dog at 2 mg/kg,iv measured upto 24 hrs. The data set is classed as ADME, organism-based, Canis lupus familiaris. Also on record: time < 24 hrs, dose 2 mg/kg, route iv. Conditions: in vivo. A digest of the protocol:
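Single iv dose: rats 2, 4 or 8 mg/kg by intravenous injection; Beagle dogs 1, 2 or 4 mg/kg by intravenous infusion. Plasma concentration–time data were analysed by sex and pooled. Reported parameters: Cmax, Tmax, AUC0−t, AUC0−∞, MRT0−∞, t1/2, CL, Vss, given as mean ± SD.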

Data set [30] is described as follows: Stability in monkey plasma assessed as compound remaining at 1 uM incubated for 6 hrs. In kind it is ADME, cell-free, Macaca mulatta. Conditions: rhesus monkey.

With `CC(=O)O[C@@]12CO[C@@H]1C[C@H](O)[C@@]1(C)C(=O)[C@H](O)C3=C(C)[C@@H](OC(=O)[C@H](O)[C@@H](NC(=O)OC(C)(C)C)c4ccccc4)C[C@@](O)([C@@H](OC(=O)c4ccccc4)[C@H]21)C3(C)C` [DOCETAXEL ANHYDROUS], in the data set on 4T1 [1], the outcome was Active. For the same compound, the outcome with 4T1 [2] was inactive. Also, the inhibition in vivo (in general, the drop in the measured response relative to a control, in per cent) at 5.7 mg/kg is 19.6% in the data set on 4T1 [3] and 14.4% in the data set on 4T1 [4]. In addition, the Activity with 4T1 [5] was 36.4%; in [6], “Non-Toxic”; in data set [7], “Non-Toxic”.
For the compound `CC(=O)O[C@@]12CO[C@@H]1C[C@H](O)[C@@]1(C)C(=O)[C@H](O)C3=C(C)[C@@H](OC(=O)[C@H](OC(=O)CCC(=O)NCCCC[C@H](NC(=O)CC[C@@H](NC(=O)[C@H](C)NC(=O)/C=C/c4ccc(F)cc4Cl)C(N)=O)C(=O)O)[C@@H](NC(=O)OC(C)(C)C)c4ccccc4)C[C@@](O)([C@@H](OC(=O)c4ccccc4)[C@H]21)C3(C)C`, the values for the clearance in [8] and in [23] were 4.28 mL/min/kg and 5.58 mL/min/kg, respectively. Also, the Vd in data set [9] came out at 0.076 L/kg; in data set [14], 0.067 L/kg; in data set [27], 0.087 L/kg. In addition, the outcome in the data set with 4T1 [10] was Active. For the same compound, the results for the Drug uptake result in [11] and in data set [25] were “Not Active” and “Active”, respectively. Further, the Stability entry in data set [12] and in [30] was “Stable” each time. The Drug metabolism result in data set [13] and in data set [21] was “Metabolite_Detected” in each case. Moreover, the Tmax (as a rule, the time at which the peak concentration occurs) came to 4.98 min in [15], 30 min in data set [16] and 1.8 min in data set [17]. In addition, the values for the half-life in data set [18] and in data set [19] were 35.5 min and 33.8 min, respectively. Further, the MRT (commonly the average time that molecules of a dose stay in the body) in data set [20] stood at 52.8 min. In data set [22], the Activity result is reported as “Non-Toxic”. Also, in the data set with 4T1 [24], the inhibition entry was “Dose-Dependent Effect”. The outcome in the data set on 4T1 [26] was inactive. Further, the AUCt in data set [28] was 8.43 µM·h. Also, the area under the curve AUC(0-inf) (commonly the area under the concentration-time curve extrapolated to infinity) in data set [29] came to 7020 ng·h/mL.
